Data: article PMC3065392 (Lipids, 2010)

Biological target: T1, ADRP (adipose differentiation-related protein) (Mus musculus, UniProt P43883)
T1 sequence (P43883 2-425): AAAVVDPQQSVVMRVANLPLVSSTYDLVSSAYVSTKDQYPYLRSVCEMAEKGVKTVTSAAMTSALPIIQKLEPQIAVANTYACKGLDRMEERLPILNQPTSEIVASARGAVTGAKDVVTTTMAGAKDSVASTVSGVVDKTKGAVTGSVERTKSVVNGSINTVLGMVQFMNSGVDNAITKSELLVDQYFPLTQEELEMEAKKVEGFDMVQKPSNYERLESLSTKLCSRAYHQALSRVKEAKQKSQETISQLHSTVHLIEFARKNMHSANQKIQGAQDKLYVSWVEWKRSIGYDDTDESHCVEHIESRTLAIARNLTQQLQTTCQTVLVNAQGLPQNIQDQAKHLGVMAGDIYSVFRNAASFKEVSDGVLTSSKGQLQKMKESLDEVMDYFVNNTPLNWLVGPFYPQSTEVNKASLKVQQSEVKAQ
Assay: fluorescence saturation binding titration, single-site fit
Outline: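 Stepwise titration of the NBD-labelled lipid (NBD-sphingomyelin or NBD-phosphatidylcholine, 100 µM stock) into ADRP (180 nM) in 10 mM phosphate buffer, pH 7.4. After each addition, samples were mixed 3–4 min at 25°C and the NBD probe was excited; emission 490–600 nm was integrated and corrected for blank and background. Kd and Bmax come from a single-site fit of three independent measurements (mean ± SE).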

SMILES	Kd [nM]
CCCCCCCCCCCCCCCC(=O)OC[C@H](COP(=O)([O-])OCC[N+](C)(C)C)OC(=O)CCCCCNc1ccc([N+](=O)[O-])c2nonc12 [NBD-phosphatidylcholine, 2-(6-(7-nitrobenz-2-oxa-1,3-diazol-4-yl)amino)hexanoyl-1-hexadecanoyl-sn-glycero-3-phosphocholine]	15 ± 3
CCCCCCCCCCCCC/C=C/[C@@H](O)[C@H](COP(=O)([O-])OCC[N+](C)(C)C)NC(=O)CCCCCNc1ccc([N+](=O)[O-])c2nonc12 [NBD-sphingomyelin, 6-((N-(7-nitrobenz-2-oxa-1,3-diazol-4-yl)amino)-hexanoyl)sphingosyl-phosphocholine]	257 ± 64
